From ChEMBL document CHEMBL1131626 (J Med Chem, 1998)

How the values were obtained:
[1] = biological target: T1, Progesterone receptor (Mus musculus) (UniProt Q00175); assay: Effect on pregnancy in mice as corpora lutea at 3 mg/mouse dose with simultaneous 0.5 mg RU-486 dose; type: functional, organism-based
T1 sequence (whole entry): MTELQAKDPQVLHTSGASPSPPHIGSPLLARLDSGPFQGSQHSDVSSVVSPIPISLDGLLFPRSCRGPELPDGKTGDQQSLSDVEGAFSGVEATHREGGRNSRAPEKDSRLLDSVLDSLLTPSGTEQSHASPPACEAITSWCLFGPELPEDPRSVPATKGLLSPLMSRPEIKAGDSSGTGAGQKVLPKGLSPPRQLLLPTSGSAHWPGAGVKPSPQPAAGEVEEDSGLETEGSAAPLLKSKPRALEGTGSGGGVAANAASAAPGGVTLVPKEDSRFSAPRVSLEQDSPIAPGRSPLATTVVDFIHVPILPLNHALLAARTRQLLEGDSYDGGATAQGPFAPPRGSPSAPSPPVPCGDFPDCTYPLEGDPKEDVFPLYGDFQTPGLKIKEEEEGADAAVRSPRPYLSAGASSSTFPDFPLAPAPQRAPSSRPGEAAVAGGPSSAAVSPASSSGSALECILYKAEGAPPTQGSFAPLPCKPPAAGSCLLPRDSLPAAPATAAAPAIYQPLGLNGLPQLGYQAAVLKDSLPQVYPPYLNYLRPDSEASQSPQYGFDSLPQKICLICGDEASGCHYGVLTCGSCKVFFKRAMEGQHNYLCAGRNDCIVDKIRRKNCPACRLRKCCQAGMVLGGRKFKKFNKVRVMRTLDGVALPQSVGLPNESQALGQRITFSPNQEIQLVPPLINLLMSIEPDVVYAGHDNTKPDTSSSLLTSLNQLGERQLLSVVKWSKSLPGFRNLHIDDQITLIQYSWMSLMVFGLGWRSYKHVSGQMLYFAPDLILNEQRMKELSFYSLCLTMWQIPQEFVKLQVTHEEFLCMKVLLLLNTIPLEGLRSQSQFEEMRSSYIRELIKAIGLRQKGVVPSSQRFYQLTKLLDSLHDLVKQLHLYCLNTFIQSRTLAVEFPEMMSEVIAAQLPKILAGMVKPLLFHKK
In short: (§1)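 Mature virgin ICR mice, 10-12 weeks old, mated overnight; vaginal plug marks day 1. Oral RU486 0.5 mg (~15 mg/kg), alone or with test compound (mg/mouse), on days 2-4. Compounds in ethanol diluted with corn oil, 0.1 mL. Oil controls. Necropsy on day 8 to count corpora lutea and implantation sites and to score pregnancy. Student t-test.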

[2] = biological target: T1, Progesterone receptor (Mus musculus); assay: Effect on pregnancy in mice as number pregnant/mated at 3 mg/mouse dose with simultaneous 0.5 mg RU-486 dose; out of 9; type: functional; in short: as §1
[3] = biological target: T1, Progesterone receptor (Mus musculus); assay: Effect on pregnancy in mice as implantation at 1 mg/mouse dose with simultaneous 0.5 mg RU-486 dose; type: functional; in short: as §1
[4] = biological target: T1, Progesterone receptor (Mus musculus); assay: Effect on pregnancy in mice as corpora lutea at 1 mg/mouse dose with simultaneous 0.5 mg RU-486 dose; type: functional, organism-based; in short: as §1
[5] = biological target: T1, Progesterone receptor (Mus musculus); assay: Effect on pregnancy in mice as number pregnant/mated at 1 mg/mouse dose with simultaneous 0.5 mg RU-486 dose; out of 11; type: functional; in short: as §1
[6] = biological target: T1, Progesterone receptor (Mus musculus); assay: Effect on pregnancy in mice as percent pregnant at 1 mg/mouse dose with simultaneous 0.5 mg RU-486 dose; type: functional; in short: as §1
[7] = biological target: T1, Progesterone receptor (Mus musculus); assay: Effect on pregnancy in mice as percent pregnant at 3 mg/mouse dose with simultaneous 0.5 mg RU-486 dose; type: functional; in short: as §1
[8] = biological target: T1, Progesterone receptor (Mus musculus); assay: Effect on pregnancy in mice as implantation at 3 mg/mouse dose with simultaneous 0.5 mg RU-486 dose; type: functional; in short: as §1
[9] = biological target: T1, Progesterone receptor (Mus musculus); assay: Effect on pregnancy in mice as number pregnant/mated at 10 mg/mouse dose with simultaneous 0.5 mg RU-486 dose; out of 10; type: functional; in short: as §1
[10] = biological target: T1, Progesterone receptor (Mus musculus); assay: Effect on pregnancy in mice as corpora lutea at 10 mg/mouse dose with simultaneous 0.5 mg RU-486 dose; type: functional, organism-based; in short: as §1
[11] = biological target: T1, Progesterone receptor (Mus musculus); assay: Effect on pregnancy in mice as implantation at 30 mg/mouse dose with simultaneous 0.5 mg RU-486 dose; type: functional; in short: as §1
[12] = biological target: T1, Progesterone receptor (Mus musculus); assay: Effect on pregnancy in mice as percent pregnant at 10 mg/mouse dose with simultaneous 0.5 mg RU-486 dose; type: functional; in short: as §1
[13] = biological target: T1, Progesterone receptor (Mus musculus); assay: Effect on pregnancy in mice as corpora lutea at 30 mg/mouse dose with simultaneous 0.5 mg RU-486 dose; type: functional, organism-based; in short: as §1
[14] = biological target: T1, Progesterone receptor (Mus musculus); assay: Effect on pregnancy in mice as number pregnant/mated at 30 mg/mouse dose with simultaneous 0.5 mg RU-486 dose; out of 10; type: functional; in short: as §1
[15] = biological target: T1, Progesterone receptor (Mus musculus); assay: Effect on pregnancy in mice as implantation at 10 mg/mouse dose with simultaneous 0.5 mg RU-486 dose; type: functional; in short: as §1
[16] = biological target: T1, Progesterone receptor (Mus musculus); assay: Effect on pregnancy in mice as number pregnant/mated at 1 mg/mouse dose with simultaneous 0.5 mg RU-486 dose; out of 10; type: functional; in short: as §1
[17] = biological target: T1, Progesterone receptor (Mus musculus); assay: Effect on pregnancy in mice as number pregnant/mated at 3 mg/mouse dose with simultaneous 0.5 mg RU-486 dose; out of 12; type: functional; in short: as §1
[18] = biological target: T1, Progesterone receptor (Mus musculus); assay: Effect on pregnancy in mice as percent pregnant at 30 mg/mouse dose with simultaneous 0.5 mg RU-486 dose; type: functional; in short: as §1
[19] = biological target: T1, Progesterone receptor (Mus musculus); assay: Effect on pregnancy in mice as implantation at 0.5 mg/mouse dose with simultaneous 0.5 mg RU-486 dose; type: functional; in short: as §1
[20] = biological target: T1, Progesterone receptor (Mus musculus); assay: Effect on pregnancy in mice as corpora lutea at 0.5 mg/mouse dose with simultaneous 0.5 mg RU-486 dose; type: functional, organism-based; in short: as §1
[21] = biological target: T1, Progesterone receptor (Mus musculus); assay: Effect on pregnancy in mice as number pregnant/mated at 0.5 mg/mouse dose with simultaneous 0.5 mg RU-486 dose; out of 16; type: functional; in short: as §1
[22] = biological target: T1, Progesterone receptor (Mus musculus); assay: Effect on pregnancy in mice as percent pregnant at 0.5 mg/mouse dose with simultaneous 0.5 mg RU-486 dose; type: functional; in short: as §1

CC#C[C@]1(O)CC[C@H]2[C@@H]3CCC4=CC(=O)CCC4=C3[C@@H](c3ccc(N(C)C)cc3)C[C@@]21C.CC1=CC(C)(C)Nc2ccc3c(c21)C(c1cccc(Cl)c1)Oc1ccc(F)cc1-3
Corpora lutea [1]: 14.1
No. pregnant/mated [2]: 9
Implants [3]: 12
Corpora lutea [4]: 14.1
No. pregnant/mated [5]: 10
Pregnant [6]: 91%
Pregnant [7]: 100%
Implants [8]: 13.7

CC#C[C@]1(O)CC[C@H]2[C@@H]3CCC4=CC(=O)CCC4=C3[C@@H](c3ccc(N(C)C)cc3)C[C@@]21C.CC(=O)O[C@]1(C(C)=O)CC[C@H]2[C@@H]3C[C@H](C)C4=CC(=O)CC[C@]4(C)[C@H]3CC[C@@]21C
Corpora lutea [1]: 13.6
No. pregnant/mated [9]: 1
Corpora lutea [10]: 12.3
Implants [11]: 6.7
Implants [3]: 1.2
Pregnant [12]: 10%
Corpora lutea [4]: 11.7
Corpora lutea [13]: 10.7
No. pregnant/mated [14]: 5
Implants [15]: 1.4
Pregnant [6]: 10%
Pregnant [7]: 16.7%
No. pregnant/mated [16]: 1
No. pregnant/mated [17]: 2
Pregnant [18]: 50%
Implants [8]: 2.6

CC#C[C@]1(O)CC[C@H]2[C@@H]3CCC4=CC(=O)CCC4=C3[C@@H](c3ccc(N(C)C)cc3)C[C@@]21C
Implants [19]: 3.3
Corpora lutea [20]: 13.4
No. pregnant/mated [21]: 3
Pregnant [22]: 18.8%
